Experimental findings from ChEMBL document CHEMBL2401719, “The development of a new class of inhibitors for betaine-homocysteine S-methyltransferase” (Eur J Med Chem, 2013) are described below.

For experiment [1], the target named is T1, Betaine--homocysteine S-methyltransferase 1 (Homo sapiens) (UniProt Q93088).
T1 sequence (whole entry): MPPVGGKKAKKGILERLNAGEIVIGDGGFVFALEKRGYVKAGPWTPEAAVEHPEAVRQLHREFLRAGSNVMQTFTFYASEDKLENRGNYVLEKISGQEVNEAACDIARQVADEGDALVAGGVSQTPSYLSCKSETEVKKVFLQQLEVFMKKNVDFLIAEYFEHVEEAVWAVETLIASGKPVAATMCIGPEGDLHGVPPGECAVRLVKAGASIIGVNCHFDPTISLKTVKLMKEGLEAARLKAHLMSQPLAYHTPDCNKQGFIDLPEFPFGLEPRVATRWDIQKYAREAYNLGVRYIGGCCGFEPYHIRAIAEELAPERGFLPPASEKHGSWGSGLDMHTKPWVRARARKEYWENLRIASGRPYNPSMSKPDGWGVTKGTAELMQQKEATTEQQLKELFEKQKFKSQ
The experiment is described as follows: Inhibition of human recombinant BHMT using N-methyl-[14C]-betaine/D,L-homocysteine as substrate at 20 uM after 30 mins by scintiillation counting analysis. In a few lines: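 Human recombinant BHMT assayed in pH 7.5 buffer with 0.25 mM betaine and 0.1 mM D,L-homocysteine, compound at a single fixed concentration. Percent inhibition is the average of triplicates, with data reproducible within ±15%.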

Experiment [2] deals with T2, Betaine--homocysteine S-methyltransferase 1 (Homo sapiens, UniProt Q93088).
T2 sequence (Q93088 whole entry): T1 sequence (whole entry)
Nature of the experiment: Inhibition of human recombinant BHMT using N-methyl-[14C]-betaine/D,L-homocysteine as substrate after 30 mins by scintiillation counting analysis. In a few lines: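 Human recombinant BHMT assayed in pH 7.5 buffer with 2 mM betaine and 1 mM D,L-homocysteine. Each IC50 data point was run in duplicate.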

As for `N#CC(N)CCSCCCCC(=O)O` (racemic), in experiment [1], the inhibition was 9%.
Turning to `NC(CCSCCCCC(=O)O)c1nc(=O)o[nH]1` (racemic), the inhibition in experiment [1] came to 15%.
On the same count and under the same terms, with `CS(=O)(=O)NC(=O)C(N)CCSCCCCC(=O)O` (racemic) the figure was 67%.
Turning to `NC(CCSCCCCC(=O)O)[PH](=O)O` (racemic), in experiment [2], the 50% inhibitory concentration (IC50) amounted to 5 µM. In addition, the inhibition in experiment [1] was 95%.
Turning to `O=C(O)CCCCS[C@@H]1CN[C@H](C(=O)O)C1`, the inhibition in experiment [1] was determined as 24%.
Still for that read-out and setting: with `NC(=O)C(N)CCSCCCCC(=O)O` (racemic) the figure was 17%; with `NC(CCSCCCCC(=O)O)c1nnn[nH]1` (racemic), 0%.
`CC(C)(CCSCCC(N)[PH](=O)O)CC(=O)O` (racemic): the IC50 in experiment [2] worked out at 1.1 µM. Moreover, in experiment [1], the inhibition is 99%.
`O=C(O)CCCCS[C@H]1CN[C@H](C(=O)O)C1`: the inhibition in experiment [1] was 0%.
Still for that read-out and setting: with `NNC(=O)C(N)CCSCCCCC(=O)O` (racemic) the figure was 28%.
In the case of `NC(CCSCCCCC(=O)O)P(=O)(O)O` (racemic), in experiment [2], the IC50 turned out to be 219 µM. For the same molecule, in experiment [1], the inhibition was determined as 58%.
For the molecule `NC(CCSCCCCC(=O)O)C(=O)N1CCCCC1` (racemic), the inhibition in experiment [1] came out at 9%.
Same read-out and setting: with `CNC(=O)C(N)CCSCCCCC(=O)O` (racemic) the figure was 8%.
